Activity calls are given as the source filed them.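 Rule for the calls, unless noted: active = inhibition at or above 50% at 10 µM; inactive = inhibition below 50%.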
Tests used:
[1] = inhibitors of TNFa-induced NFkB p65 translocation, primary screen, imaging, HUVEC, MLSMR starter and 10KST1 sets (AID 438;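 active = inhibition above 20% together with a positive visual image hit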;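 note: compound added about 3h40 before a 20 min TNFalpha stimulation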;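 for inhibition: signal is the nuclear over cytoplasmic p65 intensity ratio per well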); conditions: HUVEC TNFa-induced p65 nuclear translocation; cell count: measured here: nuclei count (cytotoxicity indicator), at 2.08 µM; inhibition: at 2 µM, stronger effect = higher value, 0% TNFa-plus-vehicle, 100% no-TNFa wells
[2] = inhibitors of mutant huntingtin aggregation, primary screen, imaging, exon1htt(103Q)mCFP cells, high-content imaging (AID 483;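 active = visual image review flags a hit and inhibition of aggregation exceeds 20%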;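 note: compound exposure lasted 3 days before fixation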;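 for nuclei count: percent of the per-plate median nuclei count of sample wells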); conditions: exon1htt(103Q)mCFP cell line, aggregate imaging, at 2 µM; inhibition of aggregation: stronger effect = higher value; nuclei count: measured here: cell count, toxicity
[3] = inhibitors of E-selectin induction by TNFa, primary screen, imaging, HUVEC, immunofluorescence, MLSMR starter and 10KST1 sets (AID 487;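 active = visually confirmed hit in the image check and inhibition above 20%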;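 for inhibition: signal is fraction of cell area covered by stained E-selectin grains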;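 for nuclei count: 100% = median nuclei count of all wells on the same plate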); conditions: HUVEC TNFalpha-induced E-selectin immunofluorescence imaging, at 2 µM; inhibition: stronger effect = higher value; nuclei count: measured here: cell number, toxicity
[4] = target: Voltage-gated potassium channel subunit beta-2 (Rattus norvegicus) (UniProt P62483); assay: KvBeta enzyme negative modulators, primary screen, biochemical, NADPH fluorescence (AID 622;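 active = fluorescence slope higher than the sample average by over 3 SD, cut at about -0.22 in these data, passing the limit was not always enough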;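 note: slope of raw intensity against log time taken from 70 to 1610 s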); conditions: recombinant KvBeta, 4-cyanobenzaldehyde reduction, at 10 µM, stronger effect = higher value
Sequence of Voltage-gated potassium channel subunit beta-2 (Rattus norvegicus) (P62483 whole entry, looked up): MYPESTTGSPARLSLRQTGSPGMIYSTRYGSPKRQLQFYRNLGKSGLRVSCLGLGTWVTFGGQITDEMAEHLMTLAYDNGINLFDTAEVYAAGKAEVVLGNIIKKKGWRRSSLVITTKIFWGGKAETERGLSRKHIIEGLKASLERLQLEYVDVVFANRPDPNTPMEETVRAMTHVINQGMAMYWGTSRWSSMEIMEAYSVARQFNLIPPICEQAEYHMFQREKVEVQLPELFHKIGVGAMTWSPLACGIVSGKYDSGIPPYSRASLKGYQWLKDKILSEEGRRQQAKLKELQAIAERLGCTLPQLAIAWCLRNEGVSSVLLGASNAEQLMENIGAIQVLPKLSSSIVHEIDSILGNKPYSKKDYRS

[5] = target: Voltage-gated potassium channel subunit beta-2 (Rattus norvegicus) (UniProt P62483); assay: KvBeta positive modulators, primary screen, biochemical, NADPH fluorescence (AID 623;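 active = NADPH fluorescence slope more negative than the mean of all samples by about 3 SD, 99.7% confidence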;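 note: fluorescence intensity change per second fitted from 20 to 320 s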); conditions: Recombinant KvBeta, NADPH fluorescence decrease slope, 10 min; at 10 µM; stronger effect = lower value
[6] = target: Muscarinic acetylcholine receptor M4 (Homo sapiens) (UniProt P08173); assay: compounds altering M4/GIRK thallium flux, either direction, primary screen, M4 allosteric agonist project, cell-based, HEK293 M4/GIRK, BTC-AM (AID 625;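 active = fluorescence slope after compound addition differing from the mean of all tested samples at 99.7% confidence, mostly higher but some lower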;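 note: thallium influx through GIRK channels coupled to M4 in HEK293 cells with BTC-AM dye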); conditions: at 10 µM, actives lie on both sides
Sequence of Muscarinic acetylcholine receptor M4 (Homo sapiens) (P08173 whole entry, looked up): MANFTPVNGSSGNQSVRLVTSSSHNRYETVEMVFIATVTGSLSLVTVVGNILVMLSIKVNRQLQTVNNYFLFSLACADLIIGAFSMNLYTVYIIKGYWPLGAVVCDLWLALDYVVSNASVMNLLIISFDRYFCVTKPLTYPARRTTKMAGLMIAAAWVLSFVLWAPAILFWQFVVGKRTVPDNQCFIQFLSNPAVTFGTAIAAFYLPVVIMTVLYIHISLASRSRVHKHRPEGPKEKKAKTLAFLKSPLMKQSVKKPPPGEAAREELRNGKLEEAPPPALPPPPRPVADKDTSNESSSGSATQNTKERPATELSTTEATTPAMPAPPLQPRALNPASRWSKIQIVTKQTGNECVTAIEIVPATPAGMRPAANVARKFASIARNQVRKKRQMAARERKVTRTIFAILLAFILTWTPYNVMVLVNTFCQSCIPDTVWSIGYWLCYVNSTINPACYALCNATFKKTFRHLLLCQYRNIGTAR
How it was run: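 System: HEK293 cells with M4 receptor and GIRK channels | Incubation: Cells overnight at 37 °C, BTC-AM loading 1 h, reads 2 min total | Technique: Kinetic BTC-AM fluorescence sampled at 1 Hz, 10 s pre-addition baseline | Measure: Post-addition slope, 15–24 s, of baseline-normalized fluorescence | Control set: Carbachol positive, DMSO negative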

[7] = inhibitors of Sendai virus-induced IRF3 signaling, primary screen, TLR/RLR signaling modifier project, cell-based, Sendai virus stimulus, luciferase, 10K MLSCN set (AID 602276); conditions: HEK293 RL24 IRF3 luciferase reporter, at 10 µM, stronger effect = higher value;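 note: firefly luciferase from ISG56 promoter only with Renilla not read in this screen; 0% = Sendai virus plus DMSO and 100% = medium plus DMSO without virus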
[8] = inhibitors of poly I:C-induced TLR3 signaling, primary screen, cell-based, poly I:C stimulus, luciferase, 10K MLSCN set (AID 602277;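 active = inhibition of the reporter signal at or above 50%; inactive = inhibition below 50%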); conditions: HEK293-TLR3 RL24 IRF3 luciferase reporter, at 10 µM, stronger effect = higher value

Row | Structure (SMILES) | cell count [1] | inhibition [1] | inhibition of aggregation [2] | nuclei count [2] [%] | inhibition [3] | nuclei count [3] [%] | fluorescence slope [4] | NADPH fluorescence slope [5] | fluorescence slope [6] | inhibition [7] | inhibition [8]
1 | CCOC(=O)c1ccc(NC(=O)CCNc2c(N3CCCC3)c(=O)c2=O)cc1 | 266 | 0% (inactive) | 26.6% (inactive) | 70.7 | -20.2% (inactive) | 117 | -0.609 (inactive) | 5.7e-06 (inactive) | 0.00478 (inactive) | 4.44% (inactive) | 10.6% (inactive)
2 | CN(C)C=Nc1nonc1N | 429 | 9% (inactive) | -2% (inactive) | 105 | 24.6% (inactive) | 99.3 | -0.584 (inactive) | -7.3e-05 (inactive) | 0.00382 (inactive) | 18% (inactive) | 21% (inactive)
3 | O=C(NCC(=O)N(CCc1ccccc1)C(C(=O)NC1CCCC1)c1cccnc1)c1ccco1 (centres undefined) | 464 | 6.5% (inactive) | 2.2% (inactive) | 108 | -126% (inactive) | 141 | -0.493 (inactive) | 1.4e-05 (inactive) | 0.00509 (inactive) | 7.14% (inactive) | 6.57% (inactive)
4 | CC1(C)NC(=O)N(CCCOc2ccc(Br)cc2Cl)C1=O | 278 | -10% (inactive) | -8.8% (inactive) | 110 | -4.9% (inactive) | 119 | -0.458 (inactive) | -2.9e-06 (inactive) | 0.00559 (inactive) | -28.8% (inactive) | -113% (inactive)
5 | CCOc1ccc(-c2noc(-c3ccncc3)n2)cc1OCC | 807 | 1.7% (inactive) | 33.6% (inactive) | 106 | -21.2% (inactive) | 117 | -0.533 (inactive) | 4e-05 (inactive) | 0.023 (active) | 4.12% (inactive) | -4.62% (inactive)
6 | O=C(O)c1oc2ccccc2c1-n1cccc1 | 436 | 13.8% (inactive) | 10.7% (inactive) | 110 | -0.2% (inactive) | 112 | -0.531 (inactive) | -1.3e-05 (inactive) | 0.00514 (inactive) | 10.5% (inactive) | 26% (inactive)
7 | CCCn1c2ccccc2c2nnc(SCC(=O)Nc3ncccn3)nc21 | 696 | -4.4% (inactive) | -41% (inactive) | 53.5 | -10.4% (inactive) | 98.8 | -0.551 (inactive) | -1.7e-05 (inactive) | 0.00402 (inactive) | 12.2% (inactive) | 21.2% (inactive)
8 | O=C(c1cn(-c2ccccc2)nc1-c1cccs1)N1CCN(c2ccccn2)CC1 | 465 | -10.8% (inactive) | 11.5% (inactive) | 84.1 | -83% (inactive) | 150 | -0.421 (inactive) | 4e-05 (inactive) | 0.00586 (inactive) | 6.18% (inactive) | -18.9% (inactive)
9 | COc1ccc(OC)c(Nc2cc(-c3ccccc3)nc(N)n2)c1 | 423 | 9.2% (inactive) | -34.6% (inactive) | 0.5 | -25.1% (inactive) | 115 | -0.548 (inactive) | 4.9e-06 (inactive) | 0.00508 (inactive) | 46.6% (inactive) | 86.6% (active)
10 | CCNS(=O)(=O)c1c(C)cc(N2CCCC2=O)cc1C | 498 | -8% (inactive) | 4.4% (inactive) | 88.1 | 27.7% (inactive) | 89 | -0.438 (inactive) | 9.1e-05 (inactive) | 0.00655 (inactive) | -1.95% (inactive) | 0.215% (inactive)
11 | O=C(N1CCN(Cc2ccccc2)CC1)C12CC3CC(CC(C3)C1)C2 | 530 | -4.3% (inactive) | 2% (inactive) | 88.3 | -15.4% (inactive) | 92.7 | -0.327 (inactive) | -4.6e-05 (inactive) | 0.00533 (inactive) | 17% (inactive) | 8.52% (inactive)
12 | CCOC(=O)C1CCN(S(=O)(=O)c2cc(Cl)c(C)cc2OC)CC1 | 441 | -9.5% (inactive) | -0.9% (inactive) | 109 | -41% (inactive) | 116 | -0.587 (inactive) | 1.4e-05 (inactive) | 0.00585 (inactive) | 19.9% (inactive) | 38.6% (inactive)
13 | COCCN1C(=O)c2oc3c(C)cc(C)cc3c(=O)c2C1c1cccc(O)c1 (centres undefined) | 561 | -25% (inactive) | 6.4% (inactive) | 95.1 | -66% (inactive) | 120 | -0.545 (inactive) | -5.1e-05 (inactive) | 0.00558 (inactive) | 8.51% (inactive) | -1.3% (inactive)
14 | CN(C)C(=O)CSc1nnc([C@H](Cc2c[nH]c3ccccc23)NC(=O)OC(C)(C)C)o1 | 375 | 2.2% (inactive) | -9.3% (inactive) | 108 | -35.8% (inactive) | 112 | -0.634 (inactive) | -2.1e-05 (inactive) | 0.00313 (inactive) | 18.2% (inactive) | 23.4% (inactive)

Reference: PubChem BioAssay
